The species named for experiment [1] is Cavia porcellus. Description: Maximum increase in coronary flow in isolated guinea pig heart at a dose of 10 ug. Type of experiment: functional. The procedure, abridged:
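Langendorff-perfused isolated guinea pig heart with oxygenated (95% O2/5% CO2) Krebs-Henseleit fluid at 34 ± 1 °C and 60 cm H2O perfusion pressure. Compound dissolved in propylene glycol at 100 µg/mL and infused at 0.1 mL/min. Coronary flow recorded by electromagnetic flow meter before and after infusion, expressed as percent gain. Mean ± SE of five experiments.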

Experiment [2] is filed under the species Cavia porcellus. Nature of the experiment: Effect on maximum increase in coronary flow in isolated guinea pig heart at a dose of 10 (ug/heart); Inactive. It counts as functional.
The subject of experiment [3] is Canis familiaris. Nature of the experiment: Change in the heart rate and hypotensive action was measured in dogs at 10 mg/kg dose, 120 min after id administration. Type of experiment: functional, Canis lupus familiaris. To be noted: route intraduodenal. In short, it runs like this:
(§1)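 Dogs of 12-22 kg were anesthetized with pentobarbital sodium (35 mg/kg ip), given supportive respiration, and opened by left thoracotomy at the fourth intercostal space. Compound was suspended in 0.5% CMC (10 mg/mL) and given intraduodenally via cannula at 10 mg/kg. Blood pressure was taken by carotid cannula and pressure transducer, and heart rate from the ECG. Values are mean ± SE, six experiments.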

Experiment [4] relates to Canis familiaris. Description: Change in the heart rate and hypotensive action was measured in dogs at 10 mg/kg dose, 30 min after id administration. It counts as functional, Canis lupus familiaris. Conditions: route intraduodenal. The procedure, abridged: as §1
For experiment [5], the system named is Canis familiaris. Description: Change in the heart rate and hypotensive action was measured in dogs at 10 mg/kg dose, 5 min after id administration. To be noted: route intraduodenal. Type of experiment: functional, Canis lupus familiaris. The procedure, abridged:
as §1

Experiment [6] concerns Canis familiaris. Description: Change in the heart rate and hypotensive action was measured in dogs at 10 mg/kg dose, 60 min after id administration. It counts as functional, Canis lupus familiaris. To be noted: route intraduodenal. The procedure, abridged:
as §1

Experiment [7] has as its system Canis familiaris. Nature of the experiment: Change in the mean blood pressure and hypotensive action was measured in dogs at 10 mg/kg dose, 120 min after id administration. It counts as functional, Canis lupus familiaris. To be noted: route intraduodenal. In short, it runs like this: as §1
Experiment [8] deals with Canis familiaris. Nature of the experiment: Change in the mean blood pressure and hypotensive action was measured in dogs at 10 mg/kg dose, 30 min after id administration. Type of experiment: functional, Canis lupus familiaris. To be noted: route intraduodenal. In short, it runs like this:
as §1

Experiment [9] concerns Canis familiaris. Description: Change in the mean blood pressure and hypotensive action was measured in dogs at 10 mg/kg dose, 5 min after id administration. Type of experiment: functional, Canis lupus familiaris. Conditions: route intraduodenal. In short, it runs like this: as §1
Experiment [10] has as its system Canis familiaris. Nature of the experiment: Change in the mean blood pressure and hypotensive action was measured in dogs at 10 mg/kg dose, 60 min after id administration. Conditions: route intraduodenal. It counts as functional, Canis lupus familiaris. The procedure, abridged:
as §1

Experiment [11] concerns Canis familiaris. Description: Compound was tested for max increase in blood flow through cicumflex branch of left coronary artery, 120 min after administration. It counts as functional, Canis lupus familiaris. The procedure, abridged:
(§2)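 Anesthetized dogs (12-22 kg; pentobarbital sodium 35 mg/kg ip, supportive respiration) underwent left thoracotomy at the fourth intercostal space. Flow in the left coronary artery branch was recorded with an electromagnetic flow meter and expressed as percent increase. Compound in 0.5% CMC (10 mg/mL) was given intraduodenally at 10 mg/kg. Values are mean ± SE, six experiments.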

Experiment [12] relates to Canis familiaris. Nature of the experiment: Compound was tested for max increase in blood flow through cicumflex branch of left coronary artery, 30 min after administration. It counts as functional, Canis lupus familiaris. The procedure, abridged: as §2
In experiment [13] the test system is Canis familiaris. Nature of the experiment: Compound was tested for max increase in blood flow through cicumflex branch of left coronary artery, 5 min after administration. It counts as functional, Canis lupus familiaris. In short, it runs like this:
as §2

Experiment [14] concerns Canis familiaris. Description: Compound was tested for max increase in blood flow through cicumflex branch of left coronary artery, 60 min after administration. Type of experiment: functional, Canis lupus familiaris. The procedure, abridged: as §2
The species entered for experiment [15] is Cavia porcellus. Description: pA2 was measured as Calcium antagonistic activity.
Experiment [16] concerns Canis familiaris. Nature of the experiment: Compound was tested for max increase in blood flow through circumflex branch of left coronary artery, 5 min after administration. Type of experiment: functional, Canis lupus familiaris. The procedure, abridged: as §2

Calls of active or inactive are those of the source. No cut-off for these calls is given here.

Turning to `CCOP(=O)(Cc1ccc(-c2nc3cccc(O)c3s2)cc1)OCC`, in the experiment filed under Cavia porcellus [1], the Increase is listed as 20.6%.

In the experiment filed under Cavia porcellus [1], `CCCCOP(=O)(Cc1ccc(-c2nc3ccccc3s2)cc1)OCCCC` returned an Increase of 37.3%.

Compound `CCOP(=O)(Cc1ccc(-c2nc3ccc(Cl)cc3s2)cc1)OCC` gave an Increase in the experiment listed under Cavia porcellus [1] of 54.6%.

In the experiment filed under Cavia porcellus [1], `CCOP(=O)(Cc1ccc(-c2nc3cc(OC(C)=O)ccc3s2)cc1)OCC` had an Increase of 23.2%.

`CCOP(=O)(Cc1ccc(-c2nc3ccc(C)cc3s2)cc1)OCC`: the Increase in the experiment filed under Cavia porcellus [1] is given as 31.3%.

Consider `CCOP(=O)(Cc1ccc(-c2nc3ccc(NC(C)=O)cc3s2)cc1)OCC`, for which, in the experiment filed under Cavia porcellus [1], the Increase is given as 48.7%.

`CC(C)OP(=O)(Cc1ccc(-c2nc3ccccc3s2)cc1)OC(C)C` registered an Increase in the experiment listed under Cavia porcellus [1] of 75.6%.

`CCOP(=O)(Cc1ccc(-c2nc3ccc(OC(C)=O)cc3s2)cc1)OCC`: in the experiment listed under Cavia porcellus [1], the Increase is on record as 56.7%.

`CCOP(=O)(Cc1ccc(-c2nc3ccc(O)cc3s2)cc1)OCC` showed an Increase in the experiment filed under Cavia porcellus [1] of 63.3%.

In the experiment filed under Cavia porcellus [1], `CCCOP(=O)(Cc1ccc(-c2nc3ccccc3s2)cc1)OCCC` had an Increase of 62.4%.

Take `CCOP(=O)(Cc1ccc(-c2nc3cc(O)ccc3s2)cc1)OCC`: the Increase in the experiment listed under Cavia porcellus [1] came out at 49%.

With `COP(=O)(Cc1ccc(-c2nc3ccccc3s2)cc1)OC`, the Increase in the experiment filed under Cavia porcellus [1] came to 34.8%.

Take `CCOP(=O)(Cc1ccc(-c2nc3cccc(OC(C)=O)c3s2)cc1)OCC`: the Increase in the experiment listed under Cavia porcellus [1] is given as 71.7%.

With `CCOP(=O)(Cc1ccc(-c2nc3ccc(OC)cc3s2)cc1)OCC`, the Increase in the experiment filed under Cavia porcellus [1] was 20.1%.

For the compound `CCOP(=O)(Cc1ccc(-c2nc3ccc(N)cc3s2)cc1)OCC.Cl`, the Increase in the experiment listed under Cavia porcellus [1] is 50%.

Turning to `CCOC(=O)Cc1ccc(-c2nc3ccccc3s2)cc1`, the Increase entry in the experiment listed under Cavia porcellus [2] is “inactive”.

As for `CCOP(=O)(Cc1ccc(-c2nc3ccc([N+](=O)[O-])cc3s2)cc1)OCC`, the Increase result in the experiment filed under Cavia porcellus [2] was “inactive”.

For the compound `Cc1ccc(-c2nc3ccccc3s2)cc1`, the Increase result in the experiment listed under Cavia porcellus [2] is “inactive”.

Take `O=P(O)(O)Cc1ccc(-c2nc3ccccc3s2)cc1`: the Increase result in the experiment listed under Cavia porcellus [2] is “inactive”.

Regarding `COc1ccc([C@@H]2Sc3ccccc3N(CCN(C)C)C(=O)[C@@H]2OC(C)=O)cc1.Cl` [DILTIAZEM HYDROCHLORIDE], the Change in the experiment with Canis familiaris [3] was -27.2 beats min-1; with Canis familiaris [4], -19.7 beats min-1; in the experiment on Canis familiaris [5], 3.2 beats min-1; in the experiment with Canis familiaris [6], -29.2 beats min-1; with Canis familiaris [7], -14.5 mmHg; in the experiment with Canis familiaris [8] it was -10.7 mmHg. For the same compound, the Change was -2.7 mmHg in the experiment on Canis familiaris [9] and -13.8 mmHg in the experiment on Canis familiaris [10]. Further, the Increase in the experiment with Canis familiaris [11] is listed as 74.6%; in the experiment with Canis familiaris [12] it was 85.5%; in the experiment on Canis familiaris [13] it was 6.5%; in the experiment on Canis familiaris [14], 89.4%; in the experiment listed under Cavia porcellus [1], 63.9%. Besides, the Kb in the experiment listed under Cavia porcellus [15] was 417 nM.

On to `CCOP(=O)(Cc1ccc(-c2nc3ccccc3s2)cc1)OCC` [FOSTEDIL], for which the Change in the experiment with Canis familiaris [3] is reported as -18.7 beats min-1; in the experiment with Canis familiaris [4] it was -18.3 beats min-1; in the experiment on Canis familiaris [5], -6.9 beats min-1; in the experiment on Canis familiaris [6], -20.8 beats min-1; in the experiment on Canis familiaris [7] it was -13.3 mmHg; with Canis familiaris [8] it was -9.7 mmHg. Besides, the values for the Change in the experiment with Canis familiaris [9] and in the experiment with Canis familiaris [10] were -13.4 mmHg and -12 mmHg, respectively. The Increase with Canis familiaris [16] amounted to 28.2%; in the experiment on Canis familiaris [11], 91.8%; in the experiment with Canis familiaris [12], 65.2%; with Canis familiaris [14], 87.5%; in the experiment listed under Cavia porcellus [1], 79.9%. The Kb in the experiment filed under Cavia porcellus [15] was 120 nM.

Regarding `COc1ccc(Cc2nccc3cc(OC)c(OC)cc23)cc1OC.Cl` [PAPAVERINE HYDROCHLORIDE], in the experiment listed under Cavia porcellus [1], the Increase was 55.8%.

As a reminder, the Kb is the equilibrium dissociation constant of an antagonist, usually derived from a functional assay.

The record behind these values is ChEMBL document CHEMBL1123185, “Organic phosphorus compounds. 1. 4-(Benzothiazol-2-yl)benzylphosphonate as potent calcium antagonistic vasodilator” (J Med Chem, 1986).
